A short description of series [1]: Iron clearance was stimulated by the compound was expressed as % distribution of excreted Fe in urine by subcutaneous dose of 150 umol/kg. Particulars: in vivo, sc. Format: ADME. Put shortly:
(§1)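 Non-iron-overloaded, bile duct-cannulated male Sprague–Dawley rats (about 400 g), housed in metabolic cages with free access to water. Single sc injection at 150 µmol/kg. Bile was collected at 3-h intervals for 48 h and urine every 24 h. Excreted iron was apportioned between bile and urine.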

Series [2] deals with Paracoccus denitrificans. Put plainly: Michaelis-Menten constant for accumulation of [55Fe]-labeled low-affinity component complexes by Paracoccus denitrificans. Format: functional, organism-based. Put shortly:
(§2)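 Late log-phase P. denitrificans (ATCC 17741), grown in defined low-iron medium with 0.5 μM Fe(III), washed and resuspended in transport buffer to OD660 1.00. Suspensions were preincubated 15 min at 30 °C with shaking before [55Fe] ferric chelate was added at 0.1–5.0 μM. Samples were taken every 20 s for 2 min, stopped in chilled buffer, filtered, rinsed and scintillation counted. Initial rates were expressed per mg protein, and Km and Vmax were taken from Lineweaver–Burk fits.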

In another series the test system is Rattus norvegicus. Put plainly: Iron clearance was stimulated by the compound was expressed as % efficiency by subcutaneous dose of 150 umol/kg. Format: functional. The essentials: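 Bile duct-cannulated, non-iron-overloaded male Sprague–Dawley rats (about 400 g) were kept in metabolic cages and given one sc dose of 150 µmol/kg. Bile was collected every 3 h and urine every 24 h over 48 h. Efficiency is the excreted iron minus that of control animals, divided by the theoretical iron excretion from dose and coordination chemistry.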

The nature of series [3]: Iron clearance was stimulated by the compound was expressed as % distribution of excreted Fe in bile by subcutaneous dose of 150 umol/kg. Format: ADME. Particulars: in vivo, sc. Put shortly:
as §1

Series [4] deals with Paracoccus denitrificans. Description: Maximum velocity of accumulation of [55Fe]-labeled low-affinity component complexes by Paracoccus denitrificans. The class given is functional, organism-based. Further details: unit not given here. Put shortly: as §2
The subject of series [5] is Paracoccus denitrificans. Description: Maximum velocity of accumulation of [55Fe]-labeled high-affinity component complexes by Paracoccus denitrificans. Format: functional, organism-based. Further details: unit not given here. The essentials:
as §2

The test system of series [6] is Paracoccus denitrificans. Description: Michaelis-Menten constant for accumulation of [55Fe]-labeled high-affinity component complexes by Paracoccus denitrificans. Format: functional, organism-based. The essentials: as §2

Several values for one entry are separate records, joined by “and”; a condition that tells them apart may be missing. Identical values can stand only once.

`C[C@@H]1OC(c2cccc(O)c2O)=N[C@H]1C(=O)N(CCCNC(=O)c1cccc(O)c1O)CCCNC(=O)c1cccc(O)c1O`: the entries for the “Distribution of excreted Fe” value in series [1] and in series [3] were 9.2% and 90.8%, respectively. For the same compound, the Km (commonly the concentration of substrate that gives half-maximal velocity) in the series on Paracoccus denitrificans [2] came to 3.5 µM. In the series with Rattus norvegicus, this compound displayed an Efficiency of 16%. In the series with Paracoccus denitrificans [4], the Vmax amounted to 96.
Turning to `C[C@H]1OC(c2cccc(O)c2O)=N[C@@H]1C(=O)N(CCCCNC(=O)c1cccc(O)c1O)CCCNC(=O)c1cccc(O)c1O`, the Km in the series with Paracoccus denitrificans [2] was 0.55 µM and 0.53 µM; in the series on Paracoccus denitrificans [6], 0.11 µM. In addition, the Vmax in the series on Paracoccus denitrificans [5] was 157 and 153; in the series with Paracoccus denitrificans [4] it was 245 and 247.
With `C[C@H]1OC(c2cccc(O)c2O)=N[C@@H]1C(=O)N(CCCCNC(=O)c1cccc(O)c1O)CCCCNC(=O)c1cccc(O)c1O`, the Km with Paracoccus denitrificans [2] turned out to be 1 µM; with Paracoccus denitrificans [6] it was 0.17 µM. Further, the Vmax worked out at 138 in the series on Paracoccus denitrificans [5] and 229 in the series on Paracoccus denitrificans [4].
As to `C[C@H]1OC(c2cccc(O)c2O)=NC1C(=O)N(CCCNC(=O)c1cccc(O)c1O)CCCNC(=O)c1cccc(O)c1O` (stereo not given in full), the “Distribution of excreted Fe” value in series [1] amounted to 15.4%; in series [3], 84.6%. Moreover, the values for the Km in the series on Paracoccus denitrificans [2] and in the series on Paracoccus denitrificans [6] were 2.2 µM and 0.23 µM, respectively. Also, the Vmax in the series on Paracoccus denitrificans [5] is 129; in the series with Paracoccus denitrificans [4], 413. The compound further had an Efficiency with Rattus norvegicus of 13.8%.

Source of the values: ChEMBL document CHEMBL1134539, “Significance of asymmetric sites in choosing siderophores as deferration agents” (J Med Chem, 2001).
